APJ antagonist: APJ receptor antagonism; P35414; CHO-K1 APJ beta-arrestin complementation, luminescence; inhibition, % at 20 µM; 330,000 compounds, 0.32% hits;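 active = inhibition above about 40% at 20 µM, limit read from the data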;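 also: cells challenged with 10 nM apelin-13 agonist together with compound; plate controls were apelin-13 plus DMSO wells for no effect and DMSO wells lacking apelin-13 for full effect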
Target sequence (P35414 whole entry, looked up): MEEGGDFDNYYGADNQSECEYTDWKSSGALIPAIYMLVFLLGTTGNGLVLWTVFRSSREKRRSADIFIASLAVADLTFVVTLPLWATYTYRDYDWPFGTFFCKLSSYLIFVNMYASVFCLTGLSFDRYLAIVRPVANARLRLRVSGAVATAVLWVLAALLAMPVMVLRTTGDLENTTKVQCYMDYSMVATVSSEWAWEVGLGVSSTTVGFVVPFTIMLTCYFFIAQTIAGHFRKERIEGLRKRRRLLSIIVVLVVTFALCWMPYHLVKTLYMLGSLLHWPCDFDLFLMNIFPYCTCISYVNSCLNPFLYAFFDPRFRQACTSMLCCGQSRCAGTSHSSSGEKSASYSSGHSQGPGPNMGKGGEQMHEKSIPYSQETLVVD
EBI2 antag: antagonists of human EBI2 receptor | P32249 | EBI2 beta-arrestin recruitment, luminescence, 7a,25-OHC stimulated | inhibition, % at 5 µM | 360,000 compounds, 0.81% hits; in the data active = inhibition above about 38%;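 also: enzyme fragment complementation signal reports receptor beta-arrestin coupling in cells; 0% = agonist plus DMSO wells and 100% = wells without agonist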
APJ ag: agonists of human APJ apelin receptor; P35414; CHO-K1 APJ PathHunter beta-arrestin, luminescence; 0% DMSO wells, 100% apelin; activation, % at 20 µM; 330,000 compounds, 0.11% hits; AID 2520;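 active = activation more than six SD over the plate average, tested at 20 µM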;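 also: 0% = DMSO alone and 100% = apelin-13 at 10 nM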
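Test system – PathHunter CHO-K1 APJ (AGTRL-1) beta-arrestin reporter cells · Input – 1000 cells/well · Compound – single test compound dose, 20 µM final, 1% DMSO · Times – compound stimulation 90 min at 25 °C, detection 60 min · Technique – beta-gal luminescence · Read-out basis – APJ–arrestin association signal · Control set – negative DMSO alone, positive Apelin-13 at 10 nM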
CCR6 antag: blocks CCL20-driven beta-arrestin recruitment at human CCR6 | P51684 | CHO-K1 CCR6 PathHunter beta-arrestin, luminescence, CCL20-stimulated | inhibition, % at 20 µM | 340,000 compounds, 0.49% hits | AID 493098;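 active = compounds whose inhibition of the agonist-driven luminescence signal at 20 µM reaches about 50%, limit read from the data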;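 also: cells stimulated with CCL20 at 14 nM final; plate controls were DMSO with CCL20 for no effect and DMSO without agonist for full effect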
m5-HT2A agonist: activates the mouse 5-HT2A serotonin receptor; activation, % at 7.6 µM; P35363; CHO-K1 mHTR2A beta-arrestin complementation, luminescence; percent of 30 µM serotonin response; 360,000 compounds, 0.66% hits;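 active = activation above a run cutoff, the mean activation of all tested compounds plus 3 SD, cut at about 14% in these data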;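 also: 0% = plate median of compound wells and 100% = 30 µM serotonin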
CXCR6 block: inhibitors of human CXCR6 receptor; 360,000 compounds, 0.36% hits; inhibition, % at 20 µM; CHO-K1 PathHunter CXCR6 beta-arrestin, luminescence; AID 602244; O00574; in the data active = inhibition above about 34%, passing the limit was not always enough;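 also: antagonist mode with CXCL16 agonist at 10 nM final; 0% = 10 nM CXCL16 with DMSO and 100% = unstimulated wells without agonist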
Target sequence (O00574 whole entry, looked up): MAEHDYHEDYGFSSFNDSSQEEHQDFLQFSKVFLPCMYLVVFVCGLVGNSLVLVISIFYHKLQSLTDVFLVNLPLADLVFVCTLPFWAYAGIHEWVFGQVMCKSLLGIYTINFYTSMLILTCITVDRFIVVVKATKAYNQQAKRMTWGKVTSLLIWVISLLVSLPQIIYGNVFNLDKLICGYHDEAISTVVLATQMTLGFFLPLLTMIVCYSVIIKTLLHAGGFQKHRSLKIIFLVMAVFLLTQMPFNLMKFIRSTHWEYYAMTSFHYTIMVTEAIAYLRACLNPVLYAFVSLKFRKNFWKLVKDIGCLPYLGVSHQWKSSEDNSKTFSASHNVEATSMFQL
Active calls of the source: *; . = not tested or not shown. Hits are enriched below; roughly 2.2% of the tested compounds scored in any of these assays.

SMILES	APJ antagonist	EBI2 antag	APJ ag	CCR6 antag	m5-HT2A agonist	CXCR6 block
CCc1nc2ccc(C(=O)Nc3ccc4c(c3)OCC(=O)N4)cn2c1N(C)C(=O)C1CCCCC1	.	-2.8	.	.	-4.0	2.5
O=C1CCCN1CCCNc1nc(NCc2cccs2)nc2ccsc12	.	-7.4	.	.	0.9	-15.4
CCC(=O)NC(c1ccc(C)cc1)c1cc(Cl)c2cccnc2c1O (centres undefined)	25.8	31.6	-4.2	55.8*	-0.6	12.0
COC(=O)c1ccc2nc(-c3ccc(Cl)cc3)c(Cc3ccsc3)n2c1	.	30.4	.	.	5.1	8.7
CC(NC(=O)COC(=O)/C=C/c1cccc(F)c1)c1ccccc1 (centres undefined)	5.3	17.0	-3.1	0.4	1.3	-6.9
CC1(C(=O)NS(=O)(=O)c2ccccc2Cl)CCN1C(=O)c1ccccc1CCc1ccccc1 (centres undefined)	.	-13.3	.	.	3.7	-1.4
COc1ccc(-c2n[nH]c(C)c2-c2ccc(Cl)cc2)c(O)c1	-16.2	24.0	-1.4	-15.2	7.2	15.5
O=C1C(Br)=C(c2ccccc2)C(c2ccccc2)=C1c1ccccc1	.	49.1*	.	68.3*	-1.0	20.8
CC1CCN(Cc2c(C(=O)N/N=C/c3cc(Cl)ccc3O)nnn2-c2nonc2N)CC1	8.4	-15.1	0.5	50.5*	-1.9	4.8
COc1ccc(N2CC(C(=O)N/N=C/c3cc([N+](=O)[O-])ccc3O)CC2=O)cc1 (centres undefined)	15.6	3.9	-6.9	55.8*	-8.0	16.4
CCc1nc2ccc(C(=O)NCc3ccc4c(c3)OCO4)cn2c1N(C)Cc1cccs1	.	13.7	.	.	-0.3	9.7
O=C(CSc1ccc([N+](=O)[O-])cc1)Nc1ccccc1N1CCOCC1	4.1	12.1	-0.5	12.3	6.1	0.6
O=C(Oc1c(CN2CCOCC2)cc(Cl)c2cccnc12)c1cccs1	17.6	18.4	-0.5	32.5	-14.2	12.8
Cc1ccc(Nc2nc(-c3cccnc3)cs2)cc1Cl	2.2	48.4*	-1.3	-3.9	-3.2	-14.5
C#Cc1ccccc1OCCCN1CCC(C(O)(c2ccccc2)c2ccccc2)CC1	.	-10.2	.	.	-8.4	-1.0
O=C1ON=C(c2ccccc2)/C1=C/c1ccc(O)cc1	8.0	-34.1	-2.3	39.3	-2.3	46.3*
CC1=CC(=O)C=CC1=Nc1ccc(N(C)C)cc1	.	-3.3	.	.	-0.8	20.3
CCCCNC(=O)COC(=O)c1cc2c(C)nn(-c3ccccc3)c2s1	1.2	-4.7	-1.0	-0.2	2.5	5.7
O=[N+]([O-])c1ccc(NN=Cc2ccc(O)cc2O)nc1	.	13.9	.	63.0*	-8.6	33.8
O=C(O)c1ccc(NC2=C(Cl)C(=O)c3ccccc3C2=O)cc1	-59.2	2.0	4.7	41.1	4.9	13.1
CC1=NNC(=O)/C1=C\c1cn(-c2ccccc2)nc1-c1ccccc1	.	62.7*	.	24.1	4.5	33.8
CCc1nc2ccc(C(=O)NCCCN3CCCC3=O)cn2c1N(C)C(=O)c1cccc(OC)c1	.	1.8	.	.	7.1	10.4
COC1(OC)N=C(N)C2(C#N)C(c3ccc(F)cc3)C12C#N (centres undefined)	-0.4	4.3	-1.6	-9.8	-3.6	-2.0
CN(C)C(=O)c1cccc(COc2ccc(N3C(N)=NC(N)=NC3(C)C)cc2Cl)c1	.	-4.9	.	.	-1.6	-4.3
OC[C@@H]1CN(Cc2ccc(-c3ccccc3)cc2)C[C@H](n2cnc3c(NCc4ccco4)ncnc32)O1	.	-5.7	.	.	18.4*	-7.2
SMILES	APJ antagonist	EBI2 antag	APJ ag	CCR6 antag	m5-HT2A agonist	CXCR6 block
CCOC(=O)c1ccc(N=c2sc(C(=O)OC)cc(=O)n2Cc2ccco2)cc1	9.6	58.2*	2.9	8.9	0.2	6.0
CC(=NNC(=S)N1CCN(C2CCCCCC2)CC1)c1ccccn1	.	-5.4	.	45.5	2.8	14.6
O=C1NC[C@@H](c2ccccc2)OC(=O)[C@@H](Cc2ccc(F)cc2)CC/C=C/C[C@@H]1CC(=O)N(CCO)Cc1ccccc1	.	21.5	.	49.9	-18.3	56.4*
O=C(NNC(=S)NC(=O)C12CC3CC(CC(C3)C1)C2)c1ccncc1	27.9	6.0	-8.9	50.7*	-14.5	30.7
O=C(Oc1c(CN2CCOCC2)cc(Cl)c2cccnc12)c1ccccc1Cl	10.8	53.0*	-1.9	41.9	-18.5	27.7
CS(=O)(=O)c1sc(C#N)c2c1C(=O)CC(c1ccccc1)C2 (centres undefined)	84.5*	65.7*	-4.8	92.2*	-9.7	90.7*
COc1ccc([C@H]2C[C@@H](n3cc(COC(=O)c4ccccc4)nn3)[C@H](O)CN2Cc2cccs2)cc1	.	18.1	.	.	-1.0	-0.9
CC1CCN(S(=O)(=O)N2CCC(C(=O)NC(C)c3ccccc3)CC2)CC1 (centres undefined)	.	3.1	.	.	1.2	-8.3
CCCCn1c(NC(=O)c2ccc(F)cc2)c(C#N)c2nc3ccccc3nc21	56.1*	.	-9.4	.	.	.
OC[C@H]1O[C@@H](c2nc3ccc(-c4nc(-c5ccc(Br)cc5)no4)cc3[nH]2)C[C@@H]1O	.	14.0	.	.	-1.1	10.7
CC1OC2CC(=O)OC2C2=C1C(=O)c1c(O)cccc1C2=O (centres undefined)	.	-27.9	.	.	-15.9	78.9*
COc1cccc(N2CCN(C(=O)C3CCN(C(=O)Nc4ccccc4)CC3)CC2)c1	.	-4.2	.	.	2.1	1.7
O=[N+]([O-])c1ccc(NN=Cc2ccccc2O)nc1	.	15.5	.	.	-22.7	22.2
O=C(N/N=C/c1cc([N+](=O)[O-])ccc1O)C12CC3CC(CC(C3)C1)C2	30.7	79.2*	-9.6	71.2*	-1.2	39.5
O=c1[nH]cc(CCCc2ccccc2)c(=O)[nH]1	.	-13.9	.	.	0.5	-2.4
CN(c1ccccc1)S(=O)(=O)c1cccc(C(=O)NCCc2c[nH]c3ccccc23)c1	8.8	48.1*	-0.1	21.7	4.5	-9.3
Cc1ccccc1NC1=C/C(=N\S(=O)(=O)c2cccs2)c2ccccc2C1=O	7.4	18.6	-2.2	56.1*	-5.6	32.1
O=[N+]([O-])c1ccc(N=NN(CCO)CCO)cc1	8.6	5.0	-2.7	10.6	1.4	1.2
COc1ccc(C(=O)COC(=O)c2cc(S(=O)(=O)N3CCCCC3)ccc2N2CCOCC2)c(OC)c1	5.9	18.4	2.7	16.0	-0.3	3.3
CCCCCCCCCC[N+](C)(C)CC/C=C1/c2ccccc2Sc2ccc(Cl)cc21	11.7	-0.9	0.8	-4.1	-5.6	48.8*
Nc1ccccc1/C=C/c1ccccc1N	.	-2.9	.	0.4	4.0	1.9
Cc1ccc2oc(=O)c3cnn(CC(=O)N4CCCCC4C)c3c2c1 (centres undefined)	11.2	19.7	-2.9	3.2	9.0	-2.5
C=C[C@]1(C)C=C2C(=O)[C@@]3(O)OC(=O)[C@@]4(CCCC(C)(C)[C@H]34)[C@@]2(O)CC1	.	-6.9	.	.	8.3	0.2
COc1ccc(-n2c(O)c(/C=N/Nc3nc(C)cc(C)n3)c3ccccc3c2=O)cc1OC	21.9	2.0	-3.2	72.9*	-9.7	36.9*

Assay outcomes deposited in PubChem by several laboratories.
